From ChEMBL document CHEMBL1123183, “Synthesis and antiviral properties of 5-(2-substituted vinyl)-6-aza-2'-deoxyuridines” (1986) come the findings set out here.

≈ marks a conversion by molar mass, not a printed value.

What all share (assay type): functional
Settings in all cases: Chlorocebus sabaeus, read-out: ID50 (the source's name)

The subject of assay [1] is Vero. Description: In vitro antiviral activity against HSV-1(strain HFEM) in Vero cells. The method in brief:
(§1)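 Plaque reduction in confluent Vero monolayers infected with 30-40 PFU of HSV-1 (strain HFEM) or HSV-2 (strain 196), then 1 h at 37 °C. Overlay of maintenance medium with 0.75% carboxymethylcellulose and a range of compound concentrations, then 2 days at 37 °C. Cells fixed and stained, plaques counted. ID50 is the concentration giving 50% plaque inhibition.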

Assay [2] has as its system Vero. In words: In vitro antiviral activity against HSV-2(strain 196) in Vero cells. An outline of the steps:
as §1

Assay [3] has as its system Vero. In words: Cytotoxicity was measured by determining the incorporation of [methyl-3H]thymidine into DNA of Vero cells. The method in brief: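 Subconfluent Vero monolayers overlaid with maintenance medium holding 1 μCi/mL [methyl-3H]thymidine plus a range of nucleoside concentrations. Incubated 18 h at 37 °C. DNA synthesis read as label in acid-precipitable material. ID50 is the concentration giving 50% reduction of thymidine incorporation.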

Regarding `O=c1[nH]c(=O)n(C2C[C@@H](O)[C@@H](CO)O2)nc1-c1ccoc1` (stereo partly drawn), the results for the IC50 in assay [1], in assay [2] and in assay [3] were 42 µg/mL (≈ 142 µM), 39 µg/mL (≈ 132 µM) and 45 µg/mL (≈ 152 µM), respectively.

For the molecule `O=c1[nH]c(=O)n(C2C[C@@H](O)[C@@H](CO)O2)nc1C=C(Br)Br` (stereo partly drawn), the IC50 in assay [1] was 100 µg/mL (≈ 242 µM); in assay [2] it was 100 µg/mL (≈ 242 µM); in assay [3], greater than 500 µg/mL.

`COC(=O)/C=C/c1nn(C2C[C@@H](O)[C@@H](CO)O2)c(=O)[nH]c1=O` (stereo partly drawn): the IC50 in assay [1] and in assay [3] was greater than 500 µg/mL in each case.

Regarding `O=c1[nH]c(=O)n(C2C[C@@H](O)[C@@H](CO)O2)nc1CC(F)(F)F` (stereo partly drawn), the IC50 was greater than 250 µg/mL in assay [1], greater than 250 µg/mL in assay [2] and greater than 500 µg/mL in assay [3].

Take `CS/C=C/c1nn(C2C[C@@H](O)[C@@H](CO)O2)c(=O)[nH]c1=O` (stereo partly drawn): the IC50 is greater than 250 µg/mL in assay [1], greater than 250 µg/mL in assay [2] and 420 µg/mL (≈ 1390 µM) in assay [3].

On to `O=C(O)/C=C/c1nn(C2C[C@@H](O)[C@@H](CO)O2)c(=O)[nH]c1=O` (stereo partly drawn), for which the IC50 in assay [1] was greater than 250 µg/mL; in assay [3], greater than 500 µg/mL.

As for `O=c1[nH]c(=O)n(C2C[C@@H](O)[C@@H](CO)O2)nc1/C=C/Cl` (stereo partly drawn), the figures for the IC50 in assay [1], in assay [2] and in assay [3] were 20 µg/mL (≈ 69 µM), 215 µg/mL (≈ 742 µM) and greater than 500 µg/mL, respectively.

For `O=c1[nH]c(=O)n(C2C[C@@H](O)[C@@H](CO)O2)nc1/C=C/Br` (stereo partly drawn), the IC50 in assay [1] turned out to be 8 µg/mL (≈ 23.9 µM); in assay [2], 190 µg/mL (≈ 569 µM); in assay [3], 355 µg/mL (≈ 1060 µM).

With `O=Cc1nn(C2C[C@@H](O)[C@@H](CO)O2)c(=O)[nH]c1=O` (stereo partly drawn), the results for the IC50 in assay [1] and in assay [3] were greater than 500 µg/mL and 180 µg/mL (≈ 700 µM), respectively.

On to `COC(F)(F)Cc1nn(C2C[C@@H](O)[C@@H](CO)O2)c(=O)[nH]c1=O` (stereo partly drawn), for which the IC50 was 82 µg/mL (≈ 254 µM) in assay [1], greater than 250 µg/mL in assay [2] and greater than 500 µg/mL in assay [3].

In the case of `O=c1[nH]c(=O)n(C2C[C@@H](O)[C@@H](CO)O2)nc1/C=C(\F)Br` (stereo partly drawn), the IC50 was greater than 250 µg/mL in assay [1], greater than 250 µg/mL in assay [2] and greater than 500 µg/mL in assay [3].

On to `O=c1[nH]c(=O)n([C@H]2C[C@H](O)[C@@H](CO)O2)cc1/C=C/Br` [BRIVUDINE], for which the IC50 came to 0.015 µg/mL (≈ 0.045 µM) in assay [1], 1.6 µg/mL (≈ 4.8 µM) in assay [2] and 50 µg/mL (≈ 150 µM) in assay [3].
